Data as given in ChEMBL document CHEMBL4513216, “Probing the Open Global Health Chemical Diversity Library for Multistage-Active Starting Points for Next-Generation Antimalarials” (ACS Infect Dis, 2020).

Assay: Toxicity liver stage against HepG2, at 10uM
Format: cell-based
Design: test concentration 10 uM, cell line HepG2-A16-CD81EGFP
Details: human, HepG2-A16-CD81EGFP cells; read-out: INHIBITION
Method in brief: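 Uninfected HepG2-A16-CD81EGFP cells, 3 × 10^3 per well, 1536-well, plated on prespotted compound at 10 μM final, parasite-free screening media added to match infected plates; puromycin 10 μM positive, DMSO 0.5% negative; run in parallel with 48 h PbLuc assay at 37 °C, 5% CO2; viability by CellTiter-Glo luminescence, normalized to controls.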

O=C(C1CC1)N1C[C@@H](F)[C@@H](OCc2nc3cc(F)ccc3[nH]2)C1
cytotoxicity at 10 µM: -6.92%

CC[C@H]1CN2CC[C@H]1C[C@@H]2CNC(=O)NC1CCCCC1
cytotoxicity at 10 µM: 0.91%

CC[C@H]1CN(C(=O)C(C)(C)C)CC[C@H]1CC(=O)O
cytotoxicity at 10 µM: -0.61%

CC(=O)c1cc2ncc(C(=O)NC3CCCC3)cc2[nH]1
cytotoxicity at 10 µM: -1.98%

C[C@H](NC(=O)N1CCN(c2ccc(Cl)cc2)CC1)C(=O)N1CCSCC1
cytotoxicity at 10 µM: -6.3%

CCOc1ccc(S(=O)(=O)NCCc2ccc(N(C)C)cc2)cc1C
cytotoxicity at 10 µM: -6.48%

CCC1=N[C@@]2(CC[C@@H]3CN(S(=O)(=O)CC(C)C)C[C@@H]32)C(=O)N1CC1CC1
cytotoxicity at 10 µM: 0.457%

Cn1ncc2c1NC(=O)CSC2c1ccccc1Cl (stereo unspecified)
cytotoxicity at 10 µM: 5.81%

Cc1ccc(CS(=O)(=O)N2CC[C@H]3[C@H]2CCN3C)cc1
cytotoxicity at 10 µM: -11.6%

COCC1CC2(CCN(C(=O)c3occc3C)CC2)CO1 (stereo unspecified)
cytotoxicity at 10 µM: 0.982%

Cc1nn(C)c2cn(CC(=O)N3CCc4ccccc4C3)nc12
cytotoxicity at 10 µM: 8.41%

CCN(Cc1c(C)nn(CC)c1C)S(=O)(=O)c1cn(C)nc1C
cytotoxicity at 10 µM: 7.36%

CNc1cncc(C2CCN(C(=O)c3cnco3)CC2)n1
cytotoxicity at 10 µM: -5.68%

CC(NC(=O)CCn1c(=O)oc2ccccc21)c1ccccn1 (stereo unspecified)
cytotoxicity at 10 µM: -3.34%

CN(C)Cc1ccnc(C2CN(Cc3c(F)cccc3F)CCO2)n1 (stereo unspecified)
cytotoxicity at 10 µM: -3.14%

Cn1cc(CN2CCC(c3[nH]ncc3S(C)(=O)=O)C2)cn1 (stereo unspecified)
cytotoxicity at 10 µM: -4.55%

CN1CCCCC12Cc1ccccc1CN(C(=O)C1CCCC1)C2 (stereo unspecified)
cytotoxicity at 10 µM: 2.88%

CCOC1CCCN(C(=O)CCOc2ccc(C)cc2OC)C1 (stereo unspecified)
cytotoxicity at 10 µM: -9.22%

COc1ncccc1CNC(=O)N(Cc1ccccc1F)C1CC1
cytotoxicity at 10 µM: 2.99%

CCc1cccc(C)c1NC(=O)C1CC(=O)N(Cc2ccccn2)C1 (stereo unspecified)
cytotoxicity at 10 µM: 1.09%

Cc1nn(C(C)C)c(C)c1S(=O)(=O)Nc1cccc(F)c1
cytotoxicity at 10 µM: -0.335%

NC(=O)C1CCCN1C1CCN(C(=O)c2cccc3c2OCO3)CC1 (stereo unspecified)
cytotoxicity at 10 µM: -0.353%

c1ccc(N(CCn2cncn2)CC2CC2)cc1
cytotoxicity at 10 µM: 3.04%

Cc1n[nH]c(C)c1NC(=O)NCc1ccccn1
cytotoxicity at 10 µM: 1.85%

CCC1COCCN1C(=O)NCc1nccn1CC(C)C (stereo unspecified)
cytotoxicity at 10 µM: -3.36%

N#Cc1ccc(NC2CCN(CC(F)F)CC2)c(F)c1
cytotoxicity at 10 µM: -5.3%

NCC1(c2cccc(C(F)(F)F)c2)CCOCC1
cytotoxicity at 10 µM: -11.1%

O=C(NCCCO)Nc1cccc(Cl)c1F
cytotoxicity at 10 µM: 2.79%

O=C(Nc1nncs1)NC1CCc2ccccc21 (stereo unspecified)
cytotoxicity at 10 µM: -10%

O=C1N(Cc2cccc(F)c2)CCC12CCCN(c1ncc(F)cn1)C2 (stereo unspecified)
cytotoxicity at 10 µM: 0.797%

CC[C@@H](C)[C@@H](N)C(=O)Nc1cccc(-c2cnc(N(C)CCO)nc2)c1
cytotoxicity at 10 µM: -5.89%

C[C@@H]1CN(c2nc(N)nc3c2CCC3)C[C@]1(C)O
cytotoxicity at 10 µM: 4.6%

CC(C)[C@@H]1CN(C(=O)CCn2ccccc2=O)C[C@H]1NS(C)(=O)=O
cytotoxicity at 10 µM: 6.2%

CCOCc1nc(-c2ccc(F)cc2Cl)n(C2CCN(C)CC2)n1
cytotoxicity at 10 µM: 0.0453%

CCCc1cc(C(=O)N2CC(c3ccncc3)C2)ccn1
cytotoxicity at 10 µM: 2.36%

COc1ccc(N2CCN(C(=O)Cn3nc(C)c(C)c3C)C(C)C2)cc1 (stereo unspecified)
cytotoxicity at 10 µM: -4.33%

COCCc1noc(-c2cn(CCc3ccccc3)nn2)n1
cytotoxicity at 10 µM: -2.56%

CN(C)CC1(O)CCCN(C(=O)CCc2nc3cccnc3n2C)C1 (stereo unspecified)
cytotoxicity at 10 µM: 0.0448%

CSCCC(=O)N1CCC(CCC(=O)NCC2CCCO2)CC1 (stereo unspecified)
cytotoxicity at 10 µM: 10.7%

COCc1cc(N2CCOC(c3ccc(Cl)cc3)C2)ncn1 (stereo unspecified)
cytotoxicity at 10 µM: 1.92%

Cc1cc(N2CCC(N3CCOCC3)C2)n2nc(C)c(C)c2n1 (stereo unspecified)
cytotoxicity at 10 µM: 3.9%

N[C@@H]1c2ccccc2C2(CCN(C(=O)c3cncc(Cl)c3)CC2)[C@H]1O
cytotoxicity at 10 µM: -2.78%

Cc1ccc(CN(C)C(C(=O)O)c2ccc3c(c2)OCO3)o1 (stereo unspecified)
cytotoxicity at 10 µM: 6.35%

CCc1nnc(N[C@H](C)c2cccc(OC)c2)o1
cytotoxicity at 10 µM: 1.35%

CCOCCn1nc(C2CCNCC2)n(Cc2ccccc2)c1=O
cytotoxicity at 10 µM: 4.08%

C[C@@H]1CN(CCC(=O)N(C)Cc2ccccc2)C[C@@]1(O)C1CCC1
cytotoxicity at 10 µM: -6.95%

Cc1cc(C(=O)N2CCCC(c3nccn3Cc3ccncc3)C2)no1 (stereo unspecified)
cytotoxicity at 10 µM: 0.471%

CSCC(=O)N1CCC(c2nccn2Cc2cscn2)CC1
cytotoxicity at 10 µM: -6.6%

Cn1ncc(N2CCC(CNC(=O)[C@@H](N)C3CCCCC3)CC2)cc1=O
cytotoxicity at 10 µM: 12.7%

CSc1ncc(C(=O)N2C[C@@H](NC(C)=O)[C@H](c3ccc(C)cc3)C2)cn1
cytotoxicity at 10 µM: -0.645%

COCCN(C)CCN1CC2(CCN(C3CCCOC3)CC2)OC1=O (stereo unspecified)
cytotoxicity at 10 µM: -11%

CN1CC(c2ccccc2)CC12CCN(C(=O)c1cncc(Cl)c1)CC2 (stereo unspecified)
cytotoxicity at 10 µM: -12.6%

CCN1CCC2(CCC1=O)CN(c1ccnc(SC)n1)CCN2C (stereo unspecified)
cytotoxicity at 10 µM: 17.7%

CCSCC(C)NCc1nncn1C1CCCCC1 (stereo unspecified)
cytotoxicity at 10 µM: 15.3%

Cc1[nH]ccc1C(=O)N1CCC(c2nnc(Cn3ccnc3)n2C)CC1
cytotoxicity at 10 µM: -9.61%

CCn1cc(CNC2CC(=O)N(CCc3cccc(Cl)c3)C2)cn1 (stereo unspecified)
cytotoxicity at 10 µM: -8.54%

Cc1nn(CC(=O)n2cccn2)c(C)c1I
cytotoxicity at 10 µM: -11.5%

COc1c(C2CCCN2C(=O)c2sc(C)nc2C)c(C)nn1C (stereo unspecified)
cytotoxicity at 10 µM: 3.62%

Cc1ncc(CN2CCN(c3ccc4nncn4n3)C(C)C2)s1 (stereo unspecified)
cytotoxicity at 10 µM: -9.04%

O=C(Cc1cccc(O)c1)NCCCNC(=O)c1cccc(F)c1
cytotoxicity at 10 µM: 1.65%

Cc1cc(C)n(CC2CN(CC(=O)NC3CCCCC3)CCO2)n1 (stereo unspecified)
cytotoxicity at 10 µM: -5.17%

Cc1nc(C2CCCN(C(=O)c3ccc(OCC4CC4)nc3)C2)no1 (stereo unspecified)
cytotoxicity at 10 µM: -4.41%

CCNC(c1ccc(C(C)C)cc1)c1cccnc1 (stereo unspecified)
cytotoxicity at 10 µM: -1.66%

O=C(c1cnc(C2CC2)s1)N1CCCC1Cn1cccn1 (stereo unspecified)
cytotoxicity at 10 µM: -5.09%

Cc1nc(C)n(C2CCCN(C(=O)c3cn4c(C)cccc4n3)C2)n1 (stereo unspecified)
cytotoxicity at 10 µM: -7.72%

CC(C)(C)c1noc(CN2CCN(C(=O)c3cccs3)CC2)n1
cytotoxicity at 10 µM: -5.82%

Cn1ncc(NCc2cc(F)cc(F)c2)c(Cl)c1=O
cytotoxicity at 10 µM: 6.69%

O=C(CNCCn1cccn1)NCC1(c2ccccc2)CC1
cytotoxicity at 10 µM: 3.15%

Cn1ncc2c1CCCC2NCc1ccc(Cl)s1 (stereo unspecified)
cytotoxicity at 10 µM: 7.6%

CC(O)CN(CC(=O)NC(=O)NCC(F)(F)F)c1ccccc1 (stereo unspecified)
cytotoxicity at 10 µM: 1.15%

Cc1nnc(N2CCC(CS(N)(=O)=O)CC2)c(C#N)c1C
cytotoxicity at 10 µM: 2.12%

Cn1nccc1C(=O)N1CCC2(CC1)COC(COc1ccccn1)C2 (stereo unspecified)
cytotoxicity at 10 µM: -7.18%

Cc1cccc(Cn2c3c(ccc2=O)CCN(Cc2ccoc2)CC3)n1
cytotoxicity at 10 µM: -11.5%

O=c1ccc2c(n1CCN1CCCC1)CCN(Cc1ccoc1)CC2
cytotoxicity at 10 µM: -8.97%

Cn1cc(N2C(=O)CC[C@@H]3[C@H]2CCN3CC2CCOCC2)cn1
cytotoxicity at 10 µM: 7.86%

CNC(=O)[C@@H]1CCO[C@@H]2CCN(CCc3ccccc3)C[C@H]21
cytotoxicity at 10 µM: 2.55%

CC(C)N(C)Cc1cnc2n1CCN(CCc1ccccc1)C2
cytotoxicity at 10 µM: -4.58%

c1cc2nc(C3CCN(CC4CC4)CC3)nn2cc1N1CCCC1
cytotoxicity at 10 µM: -8.13%

Cn1cc(CN2C[C@H]3CCC[C@@]3(COCC3CC3)C2)cn1
cytotoxicity at 10 µM: -97.8%

N#Cc1cccc(CN2C[C@@H]3CN(c4ncccn4)C[C@@H]3C2)c1
cytotoxicity at 10 µM: 8.04%

CNC(=O)[C@H]1C[C@H]2CN(Cc3ccc(OC)cc3)C[C@@H]1O2
cytotoxicity at 10 µM: 3.02%
